Test results taken from publication PMC12164861 (Drug Design, Development and Therapy, 2025).

Columns and labels:
albumin = conditions: cited from earlier work
[1] = cited from earlier work
[2] = Teicoplanin steady-state plasma trough concentration; assay type: in vivo, human; conditions: for teicoplanin Cmin: median (interquartile range)
Summary of the method: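 Retrospective cohort of adult ICU patients (Jan 2018–Dec 2023) under therapeutic drug monitoring of the test compound. Venous blood was drawn just before the next dose after at least 6 doses (steady state). Total plasma concentration was measured by HPLC, linear range 3.125–100.0 µg/mL. Target was Cmin ≥ 15.0 μg/mL. Non-normal data are given as median (interquartile range), counts as rate (%).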

Row | percentage of teicoplanin Cmin >30.0 μg/mL ([2]; all values (64/404)) [%] | teicoplanin Cmin ([2]; patients who did not use caspofungin) | teicoplanin Cmin ([2]; patients who did not use voriconazole) | teicoplanin Cmin ([2]; patients who used caspofungin) | teicoplanin Cmin ([2]; patients who used voriconazole) | percentage of teicoplanin Cmin >30.0 μg/mL ([2]; patients with fungal co-infection) [%] | percentage of teicoplanin Cmin >30.0 μg/mL ([2]; patients without fungal infection) [%] | percentage of teicoplanin Cmin reaching the target (≥15.0 μg/mL) ([2]; year 2018 (12/50)) [%] | percentage of teicoplanin Cmin reaching the target (≥15.0 μg/mL) ([2]; year 2019 (11/18)) [%] | percentage of teicoplanin Cmin reaching the target (≥15.0 μg/mL) ([2]; year 2020 (26/40)) [%] | percentage of teicoplanin Cmin reaching the target (≥15.0 μg/mL) ([2]; year 2021 (34/49)) [%] | percentage of teicoplanin Cmin reaching the target (≥15.0 μg/mL) ([2]; year 2022 (66/88)) [%] | percentage of teicoplanin Cmin reaching the target (≥15.0 μg/mL) ([2]; year 2023 (123/159)) [%] | Compound | albumin binding (albumin) | probability of target attainment (PTA) ([1]; model-based simulations, higher-dose regimens (12 mg/kg), MIC up to 0.5 mg/L, elderly critically ill patients with pneumonia) | probability of target attainment (PTA) of target Cmin ([1]; simulations, standard dosage regimen, critically ill patients with severe renal dysfunction (eGFR ≤30 mL/min/1.73 m²)) [%]
1 |  |  |  |  |  |  |  |  |  |  |  |  |  | CC[C@H](C)C[C@H](C)CCCCCCCCC(=O)N[C@H]1C[C@@H](O)[C@@H](NCCN)NC(=O)[C@@H]2[C@@H](O)CCN2C(=O)[C@H]([C@H](O)CCN)NC(=O)[C@H]([C@H](O)[C@@H](O)c2ccc(O)cc2)NC(=O)[C@@H]2C[C@@H](O)CN2C(=O)[C@H]([C@@H](C)O)NC1=O [Caspofungin] | ≈ 97% |  | 
2 |  |  |  |  |  |  |  |  |  |  |  |  |  | C[C@@H](c1ncncc1F)[C@](O)(Cn1cncn1)c1ccc(F)cc1F [voriconazole] | 58% |  | 
3 | 15.8 | 19.67 (12.38, 25.45) μg/mL | 19.74 (13.22, 26.18) μg/mL | 20.12 (14.67, 26.68) μg/mL | 18.48 (10.84, 24.24) μg/mL | 20.3 | 12.0 | 24.0 | 61.1 | 65.0 | 69.4 | 75.0 | 77.4 | Teicoplanin |  | at least 85% | 52.8
